In ChEMBL document CHEMBL1144465, “Role of acidic pH in the susceptibility of intraphagocytic methicillin-resistant Staphylococcus aureus strains to meropenem and cloxacillin” (Antimicrob Agents Chemother, 2007):
Converted amounts (≈) assume the structure as drawn. The source made the active and inactive calls. The calls are words filed in the database; no cut-off is given here.

What was measured:
Staphylococcus aureus [1] = test: Antimicrobial activity against methicillin-susceptible Staphylococcus aureus ATCC 25923 after phagocytosis by human THP1 macrophages assessed as reduction in bacterial count at pH 7.4 after 24 hrs; assay type: functional, organism-based; settings: ATCC 25923, THP-1, 24 h
Staphylococcus aureus [2] = test: Antimicrobial activity against methicillin-susceptible Staphylococcus aureus ATCC 25923 after phagocytosis by human THP1 macrophages assessed as reduction in bacterial count after 24 hrs; assay type: functional, organism-based; settings: ATCC 25923, THP-1, 24 h
Outline: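 THP-1 human macrophage-like cells allowed to phagocytose S. aureus for 1 h, then exposed 24 h to a wide range of extracellular total-drug concentrations; controls given gentamicin at 0.5× MIC. Response is log10 CFU change from original inoculum; Hill equation fitted by nonlinear regression for EC50, Emax and static concentration; means of three independent determinations.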

Staphylococcus aureus [3] = test: Antimicrobial activity against methicillin-resistant Staphylococcus aureus […] after phagocytosis by human THP1 macrophages assessed as reduction in bacterial count at pH 7.4 after 24 hrs; assay type: functional, organism-based; settings: THP-1, 24 h
Staphylococcus aureus [4] = test: Antimicrobial activity against methicillin-susceptible Staphylococcus aureus ATCC 25923 after phagocytosis by human THP1 macrophages assessed as reduction in bacterial count at pH 5.5 after 24 hrs; assay type: functional, organism-based; settings: ATCC 25923, THP-1, 24 h
Staphylococcus aureus [5] = test: Reversal bacterial susceptibility against methicillin-resistant Staphylococcus aureus ATCC 33591 after phagocytosis by human THP1 macrophages assessed as bacterial count in presence of 10 mM ammonium chloride after 24 hrs; assay type: functional, organism-based
Outline: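 Infected THP-1 macrophages (MRSA ATCC 33591) given 10 mM ammonium chloride after phagocytosis together with meropenem 50 mg/liter or cloxacillin 8 mg/liter (total drug), incubated 24 h; controls with gentamicin 0.5× MIC; CFU counted; means of three independent determinations.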

Staphylococcus aureus [6] = test: Antibacterial activity against methicillin-resistant Staphylococcus aureus 459 at pH 5.5; assay type: functional
Outline: (§1)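 MRSA clinical isolate 459 (penicillinase-negative, mecA-positive) grown in Mueller-Hinton broth with 2% NaCl; MIC determined in broth adjusted to pH 5.5 or 7.4, inoculum 10^6 CFU/ml of exponential-phase bacteria, 24-h incubation.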

Staphylococcus aureus [7] = test: Antibacterial activity against methicillin-resistant Staphylococcus aureus 459 at pH 7.4; assay type: functional; outline: as §1
Staphylococcus aureus [8] = test: Antimicrobial activity against Staphylococcus aureus assessed as reduction in bacterial count at pH 5.5 after 24 hrs
Staphylococcus aureus [9] = test: Antimicrobial activity against methicillin-resistant Staphylococcus aureus ATCC 33591 after phagocytosis by human THP1 macrophages assessed as reduction in bacterial count after 24 hrs; settings: ATCC 33591, THP-1, 24 h
Staphylococcus aureus [10] = test: Induction of mecA/16S rRNA ratio in methicillin-resistant Staphylococcus aureus ATCC 33591 at 0.5 times MIC at pH 7.4 after 5 hrs; assay type: functional
Staphylococcus aureus [11] = test: Induction of mecA/16S rRNA ratio in methicillin-resistant Staphylococcus aureus ATCC 33591 at 0.5 times MIC at pH 5.5 after 5 hrs; assay type: functional

Row | SMILES | EC50 (Staphylococcus aureus [1]) [µg/mL] | EC50 (Staphylococcus aureus [2]) [µg/mL] | EC50 (Staphylococcus aureus [3]) [µg/mL] | EC50 (Staphylococcus aureus [4]) [µg/mL] | Activity (Staphylococcus aureus [5]) | MIC (Staphylococcus aureus [6]) [µg/mL] | MIC (Staphylococcus aureus [7]) [µg/mL] | EC50 (Staphylococcus aureus [8]) [µg/mL] | EC50 (Staphylococcus aureus [9]) [µg/mL] | Ratio (Staphylococcus aureus [10]) | Ratio (Staphylococcus aureus [11])
1 | Cc1onc(-c2ccccc2Cl)c1C(=O)N[C@@H]1C(=O)N2[C@@H]1SC(C)(C)[C@@H]2C(=O)O [CLOXACILLIN] | 0.35 (≈ 0.803 µM) | 0.27 (≈ 0.619 µM) | 16.9 (≈ 38.8 µM) | 0.22 (≈ 0.505 µM) | inactive | 0.03 (≈ 0.0688 µM) | 0.125 (≈ 0.287 µM) | 0.07 (≈ 0.161 µM) | 0.23 (≈ 0.528 µM) | – | –
2 | C[C@@H](O)[C@H]1C(=O)N2C(C(=O)O)=C(S[C@@H]3CN[C@H](C(=O)Nc4cccc(C(=O)O)c4)C3)[C@H](C)[C@H]12 [ERTAPENEM] | – | – | – | – | – | – | – | – | – | 0.79 | 0.67
3 | C[C@@H](O)[C@H]1C(=O)N2C(C(=O)O)=C(S[C@@H]3CN[C@H](C(=O)N(C)C)C3)[C@H](C)[C@H]12 [MEROPENEM] | 0.29 (≈ 0.756 µM) | 0.14 (≈ 0.365 µM) | – | 0.2 (≈ 0.522 µM) | inactive | – | – | 0.33 (≈ 0.861 µM) | 0.16 (≈ 0.417 µM) | – | –
4 | Cc1onc(-c2ccccc2)c1C(=O)N[C@@H]1C(=O)N2[C@@H]1SC(C)(C)[C@@H]2C(=O)O [OXACILLIN] | – | – | – | – | – | 0.03 (≈ 0.0747 µM) | 1 (≈ 2.49 µM) | – | – | – | –
5 | CC1(C)S[C@@H]2[C@H](NC(=O)Cc3ccccc3)C(=O)N2[C@H]1C(=O)O [PENICILLIN G] | – | – | – | – | – | 0.03 (≈ 0.0897 µM) | 0.25 (≈ 0.748 µM) | – | – | – | –
